Measured values from ChEMBL document CHEMBL4145529, “Design, synthesis and biological evaluation of hybrid nitroxide-based non-steroidal anti-inflammatory drugs” (Eur J Med Chem, 2018).
One block for each compound: values may come before it.

Tests used:
[1] = target: T1, Prostaglandin G/H synthase 2 (Homo sapiens) (UniProt P35354); assay: Inhibition of COX2-induced PGE2 production in human A549 cells assessed as PGE2 level at 30 uM by ELISA (reference value: 57 +/- 4 pg/ml); assay type: cell-based
T1 sequence (whole entry): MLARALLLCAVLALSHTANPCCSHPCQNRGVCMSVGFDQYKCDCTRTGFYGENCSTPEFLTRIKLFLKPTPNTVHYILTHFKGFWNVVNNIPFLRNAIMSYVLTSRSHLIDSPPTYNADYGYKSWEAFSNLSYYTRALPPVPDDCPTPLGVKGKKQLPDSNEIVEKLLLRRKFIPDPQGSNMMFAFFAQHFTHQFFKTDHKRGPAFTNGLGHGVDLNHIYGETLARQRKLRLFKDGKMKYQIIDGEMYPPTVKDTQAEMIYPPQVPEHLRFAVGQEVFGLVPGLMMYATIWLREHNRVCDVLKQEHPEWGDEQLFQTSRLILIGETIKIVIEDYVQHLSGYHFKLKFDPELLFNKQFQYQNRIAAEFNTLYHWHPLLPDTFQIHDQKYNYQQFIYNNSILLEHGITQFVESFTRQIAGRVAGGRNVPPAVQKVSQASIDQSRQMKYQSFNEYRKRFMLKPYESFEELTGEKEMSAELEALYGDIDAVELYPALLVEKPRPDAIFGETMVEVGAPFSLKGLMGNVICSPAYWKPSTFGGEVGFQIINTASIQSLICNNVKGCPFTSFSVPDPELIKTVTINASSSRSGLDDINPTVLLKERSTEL
In short: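 A549 NSCLC cells treated with compounds at 30 μM; prostaglandin E2 released via COX quantified by ELISA, reported as pg/mL; mean ± S.D. of 3 determinations each repeated in duplicate; Student's t-test for significance.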

661W [2] = assay: Antioxidant activity in mouse 661W cells assessed as inhibition of antimycin-induced mitochondrial ROS production at 10 uM by fluorescence assay relative to control; assay type: functional
661W [3] = assay: Antioxidant activity in mouse 661W cells assessed as inhibition of antimycin-induced mitochondrial ROS production at 50 uM by fluorescence assay relative to control; assay type: functional
661W [4] = assay: Antioxidant activity in mouse 661W cells assessed as inhibition of antimycin-induced mitochondrial ROS production at 100 uM by fluorescence assay relative to control; assay type: functional
NCI-H1299 [5] = assay: Growth inhibition of human NCI-H1299 cells assessed as cell growth at 90 uM in presence of aspirin by MTT assay relative to control; assay type: functional; settings: read-out: Activity
In short: (§1)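 NCI-H1299 cell growth by MTT assay, tested at 18–900 μM; combination wells got aspirin + Tempol at equal concentration. Given as % growth. Mean ± S.D. of 3 experiments, each run in duplicate; Student's t-test.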

A549 [6] = assay: Effect on basal ROS level in human A549 cells at 100 uM by DCFH-DA staining based fluorescence assay (reference value: 100 +/- 5%); assay type: cell-based; settings: a549, 100 µM
NCI-H1299 [7] = assay: Growth inhibition of human NCI-H1299 cells assessed as cell growth at 90 uM by MTT assay relative to control; assay type: functional; settings: read-out: Activity; in short: as §1
NCI-H1299 [8] = assay: Growth inhibition of human NCI-H1299 cells assessed as cell growth at 900 uM in presence of aspirin by MTT assay relative to control; assay type: functional; settings: read-out: Activity; in short: as §1
NCI-H1299 [9] = assay: Growth inhibition of human NCI-H1299 cells assessed as cell growth at 900 uM by MTT assay relative to control; assay type: functional; settings: read-out: Activity; in short: as §1
A549 [10] = assay: Anti-oxidant activity in human A549 cells assessed as inhibition of H2O2-induced ROS production by measuring ROS level at 100 uM by DCFH-DA staining based fluorescence assay (reference value: 194 +/- 13%); assay type: functional; set-up: scale not given: the % may be the effect or the level left
[11] = target: T1, Prostaglandin G/H synthase 2 (Homo sapiens); assay: Inhibition of COX2-induced PGE2 production in human A549 cells assessed as PGE2 level at 90 uM by ELISA; assay type: cell-based
In short: (§2)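 COX-derived PGE2 released by A549 cells, measured by ELISA in pg/mL. Test concentrations 4 or 90 μM; combination wells got aspirin + Tempol at 90 μM each. Mean ± S.D. of 3 determinations, each in duplicate; Student's t-test.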

[12] = target: T1, Prostaglandin G/H synthase 2 (Homo sapiens); assay: Inhibition of COX2-induced PGE2 production in human A549 cells assessed as PGE2 level at 90 uM in presence of aspirin by ELISA (reference value: 126 +/- 17 pg/ml); assay type: cell-based; in short: as §2
[13] = target: T1, Prostaglandin G/H synthase 2 (Homo sapiens); assay: Inhibition of COX2-induced PGE2 production in human A549 cells assessed as PGE2 level at 4 uM by ELISA (reference value: 126 +/- 17 pg/ml); assay type: cell-based; in short: as §2
NCI-H1299 [14] = assay: Growth inhibition of human NCI-H1299 cells assessed as cell growth at 90 uM in presence of tempol by MTT assay relative to control; assay type: functional; settings: read-out: Activity
In short: (§3)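 NCI-H1299 human NSCLC cells; proliferation measured by MTT assay with compounds at 90 or 900 μM, tested alone or as aspirin plus Tempol combination; growth expressed as % of control; mean ± S.D. of 3 experiments each in duplicate; significance by Student's t-test.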

NCI-H1299 [15] = assay: Growth inhibition of human NCI-H1299 cells assessed as cell growth at 900 uM in presence of tempol by MTT assay relative to control; assay type: functional; settings: read-out: Activity; in short: as §3

SMILES: CC1=C[C@H](O)CC(C)(C)[C@H]1/C=C/C(C)=C/C=C/C(C)=C/C=C/C=C(C)/C=C/C=C(C)/C=C/C1=C(C)C[C@@H](O)CC1(C)C [LUTEIN]
inhibition at 10 µM (661W [2]): 89.7%

SMILES: COc1ccc2c(c1)c(CC(=O)Nc1ccc3c(c1)C(C)(C)N([O])C3(C)C)c(C)n2C(=O)c1ccc(Cl)cc1
inhibition (661W [3]): 82.3%
Activity [1]: 58 pg/mL
inhibition (661W [2]): 97.6%
inhibition (661W [4]): 88.4%

SMILES: CC1(C)CC(O)CC(C)(C)N1[O] [TEMPOL]
growth at 90 µM (NCI-H1299 [5]): 102%
Activity (A549 [6]): 103%
growth at 90 µM (NCI-H1299 [7]): 100%
growth at 900 µM (NCI-H1299 [8]): 53%
growth at 900 µM (NCI-H1299 [9]): 98%
Activity (A549 [10]): 155%
Activity [11]: 105 pg/mL
Activity [12]: 75 pg/mL

SMILES: CC(=O)Oc1ccccc1C(=O)OC1CC(C)(C)N([O])C(C)(C)C1
Activity [13]: 87 pg/mL
Activity [1]: 31 pg/mL

SMILES: CC(=O)Oc1ccccc1C(=O)O [ASPIRIN]
growth at 90 µM (NCI-H1299 [14]): 102%
growth at 90 µM (NCI-H1299 [7]): 103%
growth at 900 µM (NCI-H1299 [15]): 53%
growth at 900 µM (NCI-H1299 [9]): 49%
Activity [11]: 79 pg/mL

Continued, values first:

Activity [1]: 23 pg/mL
SMILES: CC1(C)CC(C(=O)Oc2ccccc2C(=O)OCc2ccccc2)CC(C)(C)N1[O]

Activity [1]: 50 pg/mL
SMILES: CC1(C)c2cc(O)c(C(=O)O)cc2C(C)(C)N1[O]

Activity [1]: 34 pg/mL
SMILES: CC1(C)CC(C(=O)Oc2ccccc2C(=O)O)C(C)(C)N1[O] (configuration not stated)

Activity [13]: 99 pg/mL
Activity [1]: 54 pg/mL
SMILES: CC(=O)Oc1ccccc1C(=O)NC1CC(C)(C)N([O])C(C)(C)C1

Activity [1]: 45 pg/mL
SMILES: CC(=O)Oc1ccccc1C(=O)Nc1ccc2c(c1)C(C)(C)N([O])C2(C)C

Activity [1]: 52 pg/mL
SMILES: CC(=O)Oc1cc2c(cc1C(=O)O)C(C)(C)N([O])C2(C)C
